# From ChEMBL document CHEMBL3877276, “Design, synthesis, and biological evaluation of cyclic-indole derivatives as anti-tumor agents via the inhibition of tubulin polymerization” (Eur J Med Chem, 2017)
# Active and inactive are the calls of the source. No cut-off for these calls is given here.
# System: not listed separately
# Experiment: Cell cycle arrest in human A549 cells assessed as reduction in G1 phase at 10 to 50 nM measured after 24 to 48 hrs by propidium iodide staining based flow cytometry
# Assay type: functional
# Details: not given
# Procedure, shortened: (§1)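 A549 seeded at 3×10^5 cells/well and treated 24 or 48 h. Trypsinized, fixed in 70% ethanol at 4 °C overnight, RNase A 37 °C 30 min, then PI 4 °C 30 min. DNA content of 10,000 events read by flow cytometry at 488 nm. Three repeats.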
row,Structure (SMILES),Activity
1,COc1cc(C2CCCCc3c2ccc2c3ccn2C)cc(OC)c1OC (configuration not stated),Active

# System: not listed separately
# Experiment: Cell cycle arrest in human A549 cells assessed as accumulation at G2/M phase at 50 nM measured after 24 hrs by propidium iodide staining based flow cytometry relative to control
# Assay type: functional
# Details: not given
# Procedure, shortened: as §1
row,Structure (SMILES),Activity [%]
1,COc1cc(C2CCCCc3c2ccc2c3ccn2C)cc(OC)c1OC (configuration not stated),72.1

# System: not listed separately
# Experiment: Antiproliferative activity against human LoVo cells measured after 48 hrs by MTT assay
# Assay type: functional, cell-based
# Details: not given
row,Structure (SMILES),IC50 [nM]
1,COc1cc(C2CCCCc3c2ccc2c3ccn2C)cc(OC)c1OC (configuration not stated),49

# System: not listed separately
# Experiment: Antiproliferative activity against human A549 cells measured after 48 hrs by MTT assay
# Assay type: functional, cell-based
# Details: A549, 48 h
row,Structure (SMILES),IC50 [nM]
1,COc1cc(C2CCCCc3c2ccc2c3ccn2C)cc(OC)c1OC (configuration not stated),22

# System: not listed separately
# Experiment: Antiproliferative activity against HUVEC in presence of fetal calf serum and absence of growth factor measured after 48 hrs by MTT assay
# Assay type: cell-based
# Details: Homo sapiens
# Procedure, shortened: (§2)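 Cells in log phase plated at 5×10^3 cells/well, grown 24 h at 37 °C, 5% CO2, then exposed to a range of compound concentrations for 48 h. MTT (5 mg/mL stock) added, formazan dissolved in DMSO, absorbance read at 570 nm. IC50 from nonlinear regression, at least three independent experiments. Quiescent HUVECs kept in endothelial medium with 0.5% fetal calf serum, no growth factor.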
row,Structure (SMILES),IC50 [nM]
1,COc1cc(C2CCCCc3c2ccc2c3ccn2C)cc(OC)c1OC (configuration not stated),213

# System: not listed separately
# Experiment: Inhibition of porcine brain tubulin polymerization measured every 60 secs for 90 mins by fluorescence assay
# Parameters: species or system Sus scrofa
# Details: not given
# Procedure, shortened: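 Porcine brain tubulin in a fluorescence kit. Reaction mix: 80.0 mM PIPES sesquisodium (pH 6.9), 2.0 mM MgCl2, 0.5 mM EGTA, 1 mM GTP, 10.2% glycerol. Compound added and mix pre-warmed 1 min at 37 °C, then tubulin added to start. Fluorescence (ex 340, em 410 nm) read every 60 s for 90 min. IC50 from area under curve, three independent experiments.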
row,Structure (SMILES),IC50 [nM]
1,COc1cc(C2CCCCc3c2ccc2c3ccn2C)cc(OC)c1OC (configuration not stated),150

# System: not listed separately
# Experiment: Cell cycle arrest in human A549 cells assessed as accumulation at G2/M phase at 10 nM measured after 24 hrs by propidium iodide staining based flow cytometry relative to control
# Assay type: functional
# Details: not given
# Procedure, shortened: as §1
row,Structure (SMILES),Activity [%]
1,COc1cc(C2CCCCc3c2ccc2c3ccn2C)cc(OC)c1OC (configuration not stated),41

# System: not listed separately
# Experiment: Antiproliferative activity against human Bel7402 cells measured after 48 hrs by MTT assay
# Assay type: functional, cell-based
# Details: Bel-7402, 48 h
row,Structure (SMILES),IC50 [nM]
1,COc1cc(C2CCCCc3c2ccc2c3ccn2C)cc(OC)c1OC (configuration not stated),39

# System: not listed separately
# Experiment: Selectivity ratio of IC50 for HUVEC in presence of fetal calf serum and absence of growth factor to IC50 for human A549 cells
# Assay type: cell-based
# Details: HUVEC versus A549 cells, read-out: Ratio IC50
# Procedure, shortened: (§3)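 Ratio = IC50 in the normal line (HUVEC quiescent in 0.5% fetal calf serum without growth factor, MCF-10A, BJ or HLF) divided by IC50 in A549.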
row,Structure (SMILES),selectivity ratio
1,COc1cc(C2CCCCc3c2ccc2c3ccn2C)cc(OC)c1OC (configuration not stated),9.68

# System: not listed separately
# Experiment: Selectivity ratio of IC50 for human BJ cells to IC50 for human A549 cells
# Assay type: ADME, cell-based
# Details: BJ cells versus A549 cells, read-out: Ratio IC50
# Procedure, shortened: as §3
row,Structure (SMILES),selectivity ratio
1,COc1cc(C2CCCCc3c2ccc2c3ccn2C)cc(OC)c1OC (configuration not stated),55

# System: A549
# Experiment: Disruption of cellular microtubule network in human A549 cells measured after 12 hrs by Hochest 33342 staining based laser confocal microscopy
# Assay type: cell-based
# Details: not given
row,Structure (SMILES),Activity
1,COc1cc(C2CCCCc3c2ccc2c3ccn2C)cc(OC)c1OC (configuration not stated),Active

# System: not listed separately
# Experiment: Selectivity ratio of IC50 for human MCF10A cells to IC50 for human A549 cells
# Assay type: ADME, cell-based
# Details: MCF10A cells versus A549 cells, read-out: Ratio IC50
# Procedure, shortened: as §3
row,Structure (SMILES),selectivity ratio
1,COc1cc(C2CCCCc3c2ccc2c3ccn2C)cc(OC)c1OC (configuration not stated),30.5

# System: not listed separately
# Experiment: Cytotoxicity against HUVEC assessed as change in cell morphology at 20 nM in presence of fetal calf serum and absence of growth factor measured after 48 hrs by phase contrast microscopy
# Assay type: toxicity, cell-based
# Details: human, 0.02 µM
# Procedure, shortened: (§4)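 A549 cells and quiescent HUVECs (0.5% fetal calf serum, no growth factor) treated at 20 and 200 nM for 48 h. Morphology (rounding, shrinkage, blebbing, detachment) inspected by microscopy.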
row,Structure (SMILES),Activity
1,COc1cc(C2CCCCc3c2ccc2c3ccn2C)cc(OC)c1OC (configuration not stated),Non-Toxic

# System: A549
# Experiment: Induction of apoptosis in human A549 cells assessed as late and early apoptotic cells at 20 nM measured after 48 hrs by Annexin-V-FITC/propidium iodide staining based flow cytometry (reference value: 0.63 %)
# Assay type: functional
# Details: not given
# Procedure, shortened: (§5)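 A549 seeded at 3×10^5 cells/well and treated at 10, 20 or 50 nM for 24 or 48 h, then harvested. Annexin V-FITC in HEPES 10 mM/NaCl 140 mM/CaCl2 2.5 mM (pH 7.4) 15 min at room temperature, then PI 10 min. About 10,000 events by flow cytometry, quadrants scored as early or late apoptotic. Three repeats.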
row,Structure (SMILES),Activity [%]
1,COc1cc(C2CCCCc3c2ccc2c3ccn2C)cc(OC)c1OC (configuration not stated),58.4

# System: A549
# Experiment: Induction of apoptosis in human A549 cells assessed as late and early apoptotic cells at 20 nM measured after 24 hrs by Annexin-V-FITC/propidium iodide staining based flow cytometry (reference value: 0.63 %)
# Assay type: functional
# Details: not given
# Procedure, shortened: as §5
row,Structure (SMILES),Activity [%]
1,COc1cc(C2CCCCc3c2ccc2c3ccn2C)cc(OC)c1OC (configuration not stated),39.6

# System: not listed separately
# Experiment: Antiproliferative activity against human MCF7 cells measured after 48 hrs by MTT assay
# Assay type: functional, cell-based
# Details: MCF7, 48 h
row,Structure (SMILES),IC50 [nM]
1,COc1cc(C2CCCCc3c2ccc2c3ccn2C)cc(OC)c1OC (configuration not stated),51

# System: not listed separately
# Experiment: Antiproliferative activity against human PC3 cells measured after 48 hrs by MTT assay
# Assay type: functional, cell-based
# Details: PC-3, 48 h
row,Structure (SMILES),IC50 [nM]
1,COc1cc(C2CCCCc3c2ccc2c3ccn2C)cc(OC)c1OC (configuration not stated),47

# System: A549
# Experiment: Cytotoxicity against human A549 cells assessed as change in cell morphology at 20 to 200 nM measured after 48 hrs by phase contrast microscopy
# Assay type: functional, cell-based
# Details: not given
# Procedure, shortened: as §4
row,Structure (SMILES),Activity
1,COc1cc(C2CCCCc3c2ccc2c3ccn2C)cc(OC)c1OC (configuration not stated),Active

# System: A549
# Experiment: Induction of apoptosis in human A549 cells assessed as late and early apoptotic cells at 50 nM measured after 48 hrs by Annexin-V-FITC/propidium iodide staining based flow cytometry (reference value: 0.63 %)
# Assay type: functional
# Details: not given
# Procedure, shortened: as §5
row,Structure (SMILES),Activity [%]
1,COc1cc(C2CCCCc3c2ccc2c3ccn2C)cc(OC)c1OC (configuration not stated),60.2

# System: not listed separately
# Experiment: Antiproliferative activity against human BJ cells measured after 48 hrs by MTT assay
# Assay type: cell-based
# Details: not given
# Procedure, shortened: as §2
row,Structure (SMILES),IC50 [nM]
1,COc1cc(C2CCCCc3c2ccc2c3ccn2C)cc(OC)c1OC (configuration not stated),1210

# System: A549
# Experiment: Induction of apoptosis in human A549 cells assessed as late and early apoptotic cells at 50 nM measured after 24 hrs by Annexin-V-FITC/propidium iodide staining based flow cytometry (reference value: 0.63 %)
# Assay type: functional
# Details: not given
# Procedure, shortened: as §5
row,Structure (SMILES),Activity [%]
1,COc1cc(C2CCCCc3c2ccc2c3ccn2C)cc(OC)c1OC (configuration not stated),59.8

# System: not listed separately
# Experiment: Antiproliferative activity against human MCF10A cells measured after 48 hrs by MTT assay
# Assay type: cell-based
# Details: MCF-10A
# Procedure, shortened: as §2
row,Structure (SMILES),IC50 [nM]
1,COc1cc(C2CCCCc3c2ccc2c3ccn2C)cc(OC)c1OC (configuration not stated),672

# System: not listed separately
# Experiment: Selectivity ratio of IC50 for HLF to IC50 for human A549 cells
# Assay type: ADME, cell-based
# Details: HLF versus A549 cells, read-out: Ratio IC50
# Procedure, shortened: as §3
row,Structure (SMILES),selectivity ratio
1,COc1cc(C2CCCCc3c2ccc2c3ccn2C)cc(OC)c1OC (configuration not stated),76.1

# System: not listed separately
# Experiment: Antiproliferative activity against HLF measured after 48 hrs by MTT assay
# Details: Homo sapiens
# Procedure, shortened: as §2
row,Structure (SMILES),IC50 [nM]
1,COc1cc(C2CCCCc3c2ccc2c3ccn2C)cc(OC)c1OC (configuration not stated),1670

# System: A549
# Experiment: Disruption of cellular microtubule network in human A549 cells assessed as blockade of cell mitosis measured after 12 hrs by Hochest 33342 staining based laser confocal microscopy
# Details: not given
row,Structure (SMILES),Activity
1,COc1cc(C2CCCCc3c2ccc2c3ccn2C)cc(OC)c1OC (configuration not stated),Active

# System: A549
# Experiment: Induction of apoptosis in human A549 cells by Annexin-V-FITC/propidium iodide staining based flow cytometry
# Assay type: functional, cell-based
# Details: not given
# Procedure, shortened: as §5
row,Structure (SMILES),Activity
1,COc1cc(C2CCCCc3c2ccc2c3ccn2C)cc(OC)c1OC (configuration not stated),Dose-dependent effect

# System: A549
# Experiment: Induction of apoptosis in human A549 cells assessed as late and early apoptotic cells at 10 nM measured after 48 hrs by Annexin-V-FITC/propidium iodide staining based flow cytometry (reference value: 0.63 %)
# Assay type: functional
# Details: not given
# Procedure, shortened: as §5
row,Structure (SMILES),Activity [%]
1,COc1cc(C2CCCCc3c2ccc2c3ccn2C)cc(OC)c1OC (configuration not stated),41.4

# System: not listed separately
# Experiment: Cytotoxicity against HUVEC assessed as change in cell morphology at 200 nM in presence of fetal calf serum and absence of growth factor measured after 48 hrs by phase contrast microscopy
# Assay type: toxicity, cell-based
# Details: human, 0.2 µM
# Procedure, shortened: as §4
row,Structure (SMILES),Activity
1,COc1cc(C2CCCCc3c2ccc2c3ccn2C)cc(OC)c1OC (configuration not stated),Toxic

# System: not listed separately
# Experiment: Antiproliferative activity against human HeLa cells measured after 48 hrs by MTT assay
# Assay type: functional, cell-based
# Details: not given
row,Structure (SMILES),IC50 [nM]
1,COc1cc(C2CCCCc3c2ccc2c3ccn2C)cc(OC)c1OC (configuration not stated),56

# System: A549
# Experiment: Induction of apoptosis in human A549 cells assessed as late and early apoptotic cells at 10 nM measured after 24 hrs by Annexin-V-FITC/propidium iodide staining based flow cytometry (reference value: 0.63 %)
# Assay type: functional
# Details: not given
# Procedure, shortened: as §5
row,Structure (SMILES),Activity [%]
1,COc1cc(C2CCCCc3c2ccc2c3ccn2C)cc(OC)c1OC (configuration not stated),22.8

# System: not listed separately
# Experiment: Antiproliferative activity against human A2780 cells measured after 48 hrs by MTT assay
# Assay type: functional, cell-based
# Details: A2780, 48 h
row,Structure (SMILES),IC50 [nM]
1,COc1cc(C2CCCCc3c2ccc2c3ccn2C)cc(OC)c1OC (configuration not stated),37

# System: not listed separately
# Experiment: Cell cycle arrest in human A549 cells assessed as accumulation at G2/M phase at 25 nM measured after 24 hrs by propidium iodide staining based flow cytometry relative to control
# Assay type: functional
# Details: not given
# Procedure, shortened: as §1
row,Structure (SMILES),Activity [%]
1,COc1cc(C2CCCCc3c2ccc2c3ccn2C)cc(OC)c1OC (configuration not stated),55.1
